From PubChem
TAAR1 ag – human TAAR1 agonism; Q96RJ0; CHO RD-HGA16 TAAR1, Fluo-8 calcium fluorescence; vehicle wells 0%, saturating PEA agonist 100%; activation, % at 3 µM; 0.99% of 360,000 active; AID 624467;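 active = activation above the mean activation of all test compounds in the run plus 3 SD, cut at about 38% in these data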
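Benchmarks: low control DMSO, high control PEA (EC100); System: CHO RD-HGA16 cells carrying human TAAR1 plus Gα16; Detection: Fluo-8 fluorescence, 5 s baseline then 140 s kinetic read; Schedule: 17-24 h plating, Fluo-8 75 min 37 °C, 30 min RT; Read-out basis: % activation from peak over basal fluorescence ratio, DMSO-to-PEA scaled.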
CHO parental Ca – counter-screen for OX1R antagonists: effect in parental CHO cells | parental CHO-K1, ATP-induced calcium, Fluo-8 fluorescence | inhibition, % at 5.6 µM | 0.63% of 330,000 active;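 active = inhibition above that plate's mean sample inhibition plus 3 SD, cut at about 26% in these data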;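 note: 0% = ATP-challenged DMSO wells and 100% = DMSO wells without ATP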
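Test system: parental CHO cells; detection: calcium-sensitive Fluo-8 fluorescence; evaluation: percent inhibition of calcium signal; also added: ATP as calcium-mobilizing challenge; repeats: one well per compound; control set: ATP-challenged DMSO wells low, unchallenged DMSO wells high; compound: single nominal dose of 5.6 µM per compound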
GPR7 antag – blocks human GPR7 receptor signaling; P48145; GPR7-expressing cells, fluorescence antagonist assay; inhibition, % at 4.4 µM; 1.1% of 290,000 active; AID 1861; in the data active = inhibition above about 16%, passing the limit was not always enough;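 note: cells stimulated with the agonist NPW; 0% = agonist with vehicle and 100% = vehicle without agonist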
Target sequence (P48145 whole entry, looked up): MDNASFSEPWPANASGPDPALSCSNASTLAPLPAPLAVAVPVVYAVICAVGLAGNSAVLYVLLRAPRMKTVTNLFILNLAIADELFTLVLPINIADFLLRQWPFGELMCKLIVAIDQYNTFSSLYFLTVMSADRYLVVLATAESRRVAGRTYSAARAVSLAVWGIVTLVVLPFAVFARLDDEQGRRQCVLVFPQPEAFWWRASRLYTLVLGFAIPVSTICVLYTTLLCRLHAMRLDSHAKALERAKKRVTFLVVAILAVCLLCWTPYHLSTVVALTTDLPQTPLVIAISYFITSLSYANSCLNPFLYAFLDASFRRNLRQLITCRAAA
TAAR1 antag – human TAAR1 antagonism; 1.5% of 360,000 active; Q96RJ0; CHO RD-HGA16 TAAR1, Fluo-8 calcium fluorescence, antagonist; inhibition, % at 3 µM;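 active = inhibition above a per-plate cutoff, the mean inhibition of test compounds on that plate plus 3 SD, cut at about 49% in these data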;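 note: 0% = DMSO plus EC80 beta-PEA response and 100% = DMSO alone without agonist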
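Assay system: CHO-derived RD-HGA16 cells stably expressing human TAAR1 plus Gα16. Timing: 140 s kinetic read after compound, 140 s after agonist. Technique: kinetic Fluo-8 calcium fluorescence measurement. Measure: % inhibition of agonist calcium response.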
OX1R antag-1 – blocks the human orexin 1 receptor; OX1R-expressing cells, FRET antagonist read-out; inhibition, % at 6.6 µM; O43613; 1.8% of 330,000 active; in the data active = inhibition mostly above about 38%, no sharp cut-off; inactive = mostly below about 40%;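 note: 0% = agonist challenge alone and 100% = reference antagonist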
Target sequence (O43613 whole entry, looked up): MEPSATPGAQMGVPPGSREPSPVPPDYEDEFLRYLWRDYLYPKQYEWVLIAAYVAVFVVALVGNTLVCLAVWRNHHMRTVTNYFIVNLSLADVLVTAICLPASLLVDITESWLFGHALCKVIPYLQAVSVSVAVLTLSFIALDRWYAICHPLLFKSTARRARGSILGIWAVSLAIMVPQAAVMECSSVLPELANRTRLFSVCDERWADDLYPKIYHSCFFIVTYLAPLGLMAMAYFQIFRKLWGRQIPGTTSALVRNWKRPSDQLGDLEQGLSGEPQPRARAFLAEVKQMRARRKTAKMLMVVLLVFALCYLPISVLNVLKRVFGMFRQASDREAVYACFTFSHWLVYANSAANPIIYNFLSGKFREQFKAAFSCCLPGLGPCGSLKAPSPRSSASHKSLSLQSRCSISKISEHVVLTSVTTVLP
OX1R antag-2 – antagonists of human orexin 1 receptor; 0.43% of 330,000 active; CHO/OX1R cells, Fluo-8 calcium fluorescence, orexin A; O43613; AID 434989; inhibition, % at 5 µM;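 active = inhibition above its plate's threshold, mean inhibition of all tested compounds on the plate plus 3 SD, cut at about 37% in these data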;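 note: 0% = orexin A challenge wells and 100% = SB-334867-A antagonist wells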
TAAR1 ag conf – confirmation of human TAAR1 agonists. shares compounds with TAAR1 ag. CHO RD-HGA16 TAAR1, Fluo-8 calcium fluorescence; scaled: DMSO 0%, maximal phenethylamine 100%. activation, % at 3 µM. 82% of 2,400 active;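 active = activation above a cutoff set at the run's mean compound activation plus 3 SD, cut at about 39% in these data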
Ga16 nonsel ag – nonselective agonism, TAAR1 counter-screen; shares compounds with TAAR1 ag; CHO-Ga16 parental, Fluo-8 calcium fluorescence; normalized to maximal ATP response, DMSO zero; activation, % at 3 µM; 50% of 2,400 active;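 active = activation above the run cutoff, the mean activation over all tested wells plus 3 SD, cut at about 12% in these data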;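 note: 0% = DMSO wells and 100% = maximal ATP response on the peak over basal ratio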
TAAR1 desens – human TAAR1 agonist that also desensitizes the receptor; shares compounds with TAAR1 ag; CHO RD-HGA16 hTAAR1, Fluo-8 calcium, beta-PEA response inhibition; inhibition, % at 3 µM; 46% of 2,400 active;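 active = inhibition above the run cutoff, the mean inhibition of all test compounds plus 3 SD, cut at about 49% in these data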;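 note: beta-PEA stimulus applied at its EC80; loss of beta-PEA calcium signal after compound pretreatment read as receptor desensitization; 0% = DMSO with beta-PEA at EC80 and 100% = DMSO alone without agonist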
Ga16 nonsel ant – nonselective Ga16 antagonism, counter-screen; inhibition, % at 3 µM; shares compounds with TAAR1 ag; CHO-Ga16 ATP-induced calcium, Fluo-8 fluorescence; 39% of 2,400 active;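 active = inhibition above the plate's mean compound inhibition plus 3 SD, computed per plate, cut at about 22% in these data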;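 note: 0% = EC80 ATP with DMSO and 100% = DMSO wells without ATP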
Starred values were filed as active, the others as inactive. Hits are enriched below; roughly 4.5% of the tested compounds scored in any of these assays.

How did Cc1ccc(C(C)C)c(OCCCNCc2cccnc2)c1 do in these assays?
TAAR1 ag: 15; CHO parental Ca: -29; GPR7 antag: -6; TAAR1 antag: -10; OX1R antag-1: 28; OX1R antag-2: -23

Results for O=C(O)C1C2C=CC(O2)C1C(=O)NC1CCCc2ccccc21 (stereo not drawn) ?
TAAR1 ag: 55*; CHO parental Ca: 4; GPR7 antag: 11; TAAR1 antag: -16; OX1R antag-1: 16; OX1R antag-2: -13; TAAR1 ag conf: 49*; Ga16 nonsel ag: 2; TAAR1 desens: 6; Ga16 nonsel ant: 9

How did O=C(COC(=O)c1cc2ccccc2cc1O)Nc1cccnc1Cl do in these assays?
TAAR1 ag: 48*; CHO parental Ca: -9; GPR7 antag: -6; TAAR1 antag: 31; OX1R antag-1: 12; OX1R antag-2: -20; TAAR1 ag conf: 21; Ga16 nonsel ag: 11; TAAR1 desens: 28; Ga16 nonsel ant: 18

How did C=CCN1C(=O)c2cccc3c(N4CCCCC4)ccc(c23)C1=O do in these assays?
TAAR1 ag: 29; CHO parental Ca: 16; GPR7 antag: -12; TAAR1 antag: 18; OX1R antag-1: 31; OX1R antag-2: 6

Results for Oc1ccc(N2CCN(Cc3nc4ccccc4[nH]3)CC2)cc1 ?
TAAR1 ag: 3; CHO parental Ca: -4; GPR7 antag: -19; TAAR1 antag: -8; OX1R antag-1: 7; OX1R antag-2: -17

Results for COc1cccc(Nc2nc(C(N)c3ccccc3)cs2)n1 (stereo not drawn) ?
TAAR1 ag: 68*; TAAR1 antag: 25; TAAR1 ag conf: 66*; Ga16 nonsel ag: 12*; TAAR1 desens: 41; Ga16 nonsel ant: 20

Results for CCN=C1NC(c2ccc(F)cc2)C(C(=O)OC)=C(C)N1Cc1cccc(C(F)(F)F)c1 (stereo not drawn) ?
TAAR1 ag: 92*; TAAR1 antag: 95*; TAAR1 ag conf: 71*; Ga16 nonsel ag: 39*; TAAR1 desens: 76*; Ga16 nonsel ant: 57*

How did CCN(CC)S(=O)(=O)c1cccc(NC(=O)CN2C(=O)c3ccc([N+](=O)[O-])cc3C2=O)c1 do in these assays?
TAAR1 ag: 7; CHO parental Ca: -10; GPR7 antag: -3; TAAR1 antag: -10; OX1R antag-1: 43; OX1R antag-2: -28

How did O=C(COC(=O)/C=C/c1ccccc1Cl)NC1CCCCCC1 do in these assays?
TAAR1 ag: 49*; CHO parental Ca: -9; GPR7 antag: -10; TAAR1 antag: 53*; OX1R antag-1: 5; OX1R antag-2: -11; TAAR1 ag conf: 24; Ga16 nonsel ag: 5; TAAR1 desens: 33; Ga16 nonsel ant: 11

Results for C[C@H]1CN[C@H](CCO)/C1=C\c1ccccc1 ?
TAAR1 ag: 47*; TAAR1 antag: 7; TAAR1 ag conf: 61*; Ga16 nonsel ag: 0; TAAR1 desens: 18; Ga16 nonsel ant: 10

How did O=C(CSCc1ccc(Cl)cc1)Nc1ccc2c(c1)OCCO2 do in these assays?
TAAR1 ag: 12; CHO parental Ca: -9; GPR7 antag: 6; TAAR1 antag: 11; OX1R antag-1: 15; OX1R antag-2: -2

How did O=C1C(Cl)=C(NCCc2ccccc2)C(=O)c2ccccc21 do in these assays?
TAAR1 ag: 79*; TAAR1 antag: 67*; TAAR1 ag conf: 107*; Ga16 nonsel ag: 14*; TAAR1 desens: 96*; Ga16 nonsel ant: 28*

How did CCOC(=O)C1C(c2cccc([N+](=O)[O-])c2)C2C(=O)NN=C2CC1(C)O (stereo not drawn) do in these assays?
TAAR1 ag: 2; CHO parental Ca: -10; GPR7 antag: -19; TAAR1 antag: 9; OX1R antag-1: 21; OX1R antag-2: -15

What do the screens show for `Cc1ccc2[nH]c(=O)c(C(c3nnnn3CC3CCCO3)N3CCc4ccccc4C3)cc2c1` (stereo not drawn)?
TAAR1 ag: 27; CHO parental Ca: 2; GPR7 antag: 15; TAAR1 antag: 0; OX1R antag-1: 19; OX1R antag-2: -9

What do the screens show for `COc1ccccc1NS(=O)(=O)c1cc(C(=O)Nc2ccc(S(=O)(=O)Nc3onc(C)c3C)cc2)ccc1C`?
TAAR1 ag: 3; TAAR1 antag: -1

Results for O=c1cc(C=NNc2ccccc2)[nH]c(=O)[nH]1 ?
Ga16 nonsel ag: 3; Ga16 nonsel ant: 11

How did CCN=C1NC(c2ccc(Cl)cc2)C(C(=O)OC)=C(C)N1Cc1cccc(C(F)(F)F)c1 (stereo not drawn) do in these assays?
TAAR1 ag: 56*; TAAR1 antag: 74*; TAAR1 ag conf: 65*; Ga16 nonsel ag: 35*; TAAR1 desens: 82*; Ga16 nonsel ant: 59*

Results for O=c1[nH]c(/C=C/c2ccc(Cl)cc2Cl)c([N+](=O)[O-])c(=O)[nH]1 ?
TAAR1 ag: -1; CHO parental Ca: -8; GPR7 antag: -15; TAAR1 antag: -5; OX1R antag-1: -2; OX1R antag-2: -20

What do the screens show for `O=c1nc(N2CCCCC2)nc(Nc2ccccc2)[nH]1`?
TAAR1 ag: 66*; CHO parental Ca: -5; GPR7 antag: -6; TAAR1 antag: 69*; OX1R antag-1: 9; OX1R antag-2: 3; TAAR1 ag conf: 73*; Ga16 nonsel ag: 1; TAAR1 desens: 80*; Ga16 nonsel ant: 8

What do the screens show for `O=c1[nH]c2ccccc2cc1CN(c1ccccc1)S(=O)(=O)c1ccccc1`?
TAAR1 ag: 5; CHO parental Ca: -28; GPR7 antag: 0; TAAR1 antag: 7; OX1R antag-1: 7; OX1R antag-2: -26

How did COc1ccc(S(=O)(=O)n2nc(OC(=O)c3ccccc3)cc2N)cc1 do in these assays?
TAAR1 ag: 57*; CHO parental Ca: -9; GPR7 antag: 8; TAAR1 antag: 7; OX1R antag-1: 13; OX1R antag-2: -1; TAAR1 ag conf: 51*; Ga16 nonsel ag: 13*; TAAR1 desens: 6; Ga16 nonsel ant: 16
